Legend:
[1] = biological target: Serine/threonine-protein kinase Nek7 (Homo sapiens) (UniProt Q8TDX7); assay: Inhibition of NEK7 assessed as residual activity at 10 uM by Cherenkov counting relative to control
[2] = biological target: Protein kinase C alpha type (Homo sapiens) (UniProt P17252); assay: Inhibition of PKCalpha assessed as residual activity at 10 uM by Cherenkov counting relative to control in presence of 20 uM ATP
How it was run: (§1)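 Single-concentration profiling at 10 μM in a 78-kinase panel. Kinase activity is expressed as a percentage of control assays run without compound.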

[3] = biological target: Maternal embryonic leucine zipper kinase (Homo sapiens) (UniProt Q14680); assay: Inhibition of MELK assessed as residual activity at 10 uM by Cherenkov counting relative to control in presence of 50 uM ATP
[4] = Inhibition of AMPK assessed as residual activity at 10 uM by Cherenkov counting relative to control in presence of 50 uM ATP
How it was run: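 Single-point profiling at 10 µM in a panel of 78 protein kinases. Kinase activity is expressed as a percentage relative to control assays without compound.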

[5] = Inhibition of PKA assessed as residual activity at 10 uM by Cherenkov counting relative to control in presence of 20 uM ATP; how it was run: as §1
[6] = biological target: MAP/microtubule affinity-regulating kinase 3 (Homo sapiens) (UniProt P27448); assay: Inhibition of MARK3 assessed as residual activity at 0.1 uM by Cherenkov counting relative to control in presence of 5 uM ATP
How it was run: (§2)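 Single-concentration selectivity screen at 0.1 μM against a panel of 76 protein kinases. Each kinase was run at an ATP level approximating its Km for ATP. Output is mean residual activity as % of the control assay without compound, n = 3 ± SD.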

[7] = biological target: Mitogen-activated protein kinase 12 (Homo sapiens) (UniProt P53778); assay: Inhibition of p38-gamma assessed as residual activity at 0.1 uM by Cherenkov counting relative to control
How it was run: (§3)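 Single-concentration screen at 0.1 μM in a 76-kinase panel. ATP for each kinase was set near its Km for ATP. Residual activity is given as a percentage of control assays without compound, mean of n = 3 ± SD.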

[8] = biological target: T1, Serine/threonine-protein kinase Nek2 (Homo sapiens) (UniProt P51955); assay: Inhibition of NEK2a assessed as residual activity at 0.1 uM by Cherenkov counting relative to control in presence of 50 uM ATP; how it was run: as §2
T1 sequence (whole entry): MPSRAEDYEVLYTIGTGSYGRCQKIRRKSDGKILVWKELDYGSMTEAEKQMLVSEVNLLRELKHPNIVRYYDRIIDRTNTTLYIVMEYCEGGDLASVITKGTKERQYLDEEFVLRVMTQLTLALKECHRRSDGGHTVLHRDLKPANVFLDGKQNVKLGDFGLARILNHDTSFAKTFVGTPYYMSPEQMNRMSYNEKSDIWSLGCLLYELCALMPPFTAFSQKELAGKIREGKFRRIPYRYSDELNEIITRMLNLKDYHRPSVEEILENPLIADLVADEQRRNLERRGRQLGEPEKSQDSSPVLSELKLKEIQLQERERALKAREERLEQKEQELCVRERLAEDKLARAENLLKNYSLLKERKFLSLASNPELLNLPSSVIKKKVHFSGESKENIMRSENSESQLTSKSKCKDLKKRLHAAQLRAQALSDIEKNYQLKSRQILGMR

[9] = biological target: Serine/threonine-protein kinase 26 (Homo sapiens) (UniProt Q9P289); assay: Inhibition of MST4 assessed as residual activity at 0.1 uM by Cherenkov counting relative to control in presence of 20 uM ATP; how it was run: as §2
[10] = biological target: T2, Protein kinase C zeta type (Homo sapiens) (UniProt Q05513); assay: Inhibition of PKCzeta assessed as residual activity at 0.1 uM by Cherenkov counting relative to control in presence of 5 uM ATP; how it was run: as §3
T2 sequence (whole entry): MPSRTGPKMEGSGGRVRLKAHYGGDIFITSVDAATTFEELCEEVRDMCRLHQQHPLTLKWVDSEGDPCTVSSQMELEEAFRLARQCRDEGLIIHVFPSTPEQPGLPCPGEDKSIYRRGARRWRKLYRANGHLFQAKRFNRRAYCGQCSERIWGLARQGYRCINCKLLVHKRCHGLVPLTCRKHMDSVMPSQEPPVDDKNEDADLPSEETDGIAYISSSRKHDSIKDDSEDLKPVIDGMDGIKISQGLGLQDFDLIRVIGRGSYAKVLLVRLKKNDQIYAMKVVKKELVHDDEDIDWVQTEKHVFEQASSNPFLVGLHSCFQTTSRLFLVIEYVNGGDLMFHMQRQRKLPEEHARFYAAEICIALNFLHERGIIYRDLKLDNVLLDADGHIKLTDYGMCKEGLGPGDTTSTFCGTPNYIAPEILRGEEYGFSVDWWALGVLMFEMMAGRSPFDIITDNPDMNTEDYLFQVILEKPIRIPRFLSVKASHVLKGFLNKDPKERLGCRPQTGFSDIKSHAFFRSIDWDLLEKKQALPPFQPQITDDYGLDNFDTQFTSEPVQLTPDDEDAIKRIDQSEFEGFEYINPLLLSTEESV

[11] = biological target: RAC-beta serine/threonine-protein kinase (Homo sapiens) (UniProt P31751); assay: Inhibition of PKBbeta assessed as residual activity at 0.1 uM by Cherenkov counting relative to control in presence of 50 uM ATP; how it was run: as §3
[12] = biological target: T3, MAP kinase-activated protein kinase 5 (Homo sapiens) (UniProt Q8IW41); assay: Inhibition of PRAK assessed as residual activity at 0.1 uM by Cherenkov counting relative to control in presence of 20 uM ATP; how it was run: as §3
T3 sequence (whole entry): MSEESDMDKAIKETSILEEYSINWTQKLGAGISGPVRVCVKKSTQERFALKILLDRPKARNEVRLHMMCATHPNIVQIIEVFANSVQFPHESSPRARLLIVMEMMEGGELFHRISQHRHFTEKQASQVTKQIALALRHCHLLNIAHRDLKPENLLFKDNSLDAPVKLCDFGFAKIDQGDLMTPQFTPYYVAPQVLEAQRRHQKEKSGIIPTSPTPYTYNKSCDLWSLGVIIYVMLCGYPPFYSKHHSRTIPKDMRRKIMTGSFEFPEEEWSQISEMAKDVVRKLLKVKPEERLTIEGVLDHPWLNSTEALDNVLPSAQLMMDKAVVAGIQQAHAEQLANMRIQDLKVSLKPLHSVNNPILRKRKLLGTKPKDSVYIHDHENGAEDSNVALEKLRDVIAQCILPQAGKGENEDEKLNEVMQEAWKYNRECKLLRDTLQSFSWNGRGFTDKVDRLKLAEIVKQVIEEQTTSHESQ

Serine/threonine-protein kinase Nek7 (Homo sapiens), sequence (Q8TDX7 whole entry, looked up): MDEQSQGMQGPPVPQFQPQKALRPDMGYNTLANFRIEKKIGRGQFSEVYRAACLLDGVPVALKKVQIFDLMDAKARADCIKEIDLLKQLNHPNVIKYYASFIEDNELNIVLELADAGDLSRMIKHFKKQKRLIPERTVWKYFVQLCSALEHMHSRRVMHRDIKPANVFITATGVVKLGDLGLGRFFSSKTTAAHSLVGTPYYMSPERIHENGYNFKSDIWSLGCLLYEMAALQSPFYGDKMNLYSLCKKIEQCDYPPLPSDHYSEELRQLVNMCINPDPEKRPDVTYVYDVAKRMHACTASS
RAC-beta serine/threonine-protein kinase (Homo sapiens), sequence (P31751 whole entry): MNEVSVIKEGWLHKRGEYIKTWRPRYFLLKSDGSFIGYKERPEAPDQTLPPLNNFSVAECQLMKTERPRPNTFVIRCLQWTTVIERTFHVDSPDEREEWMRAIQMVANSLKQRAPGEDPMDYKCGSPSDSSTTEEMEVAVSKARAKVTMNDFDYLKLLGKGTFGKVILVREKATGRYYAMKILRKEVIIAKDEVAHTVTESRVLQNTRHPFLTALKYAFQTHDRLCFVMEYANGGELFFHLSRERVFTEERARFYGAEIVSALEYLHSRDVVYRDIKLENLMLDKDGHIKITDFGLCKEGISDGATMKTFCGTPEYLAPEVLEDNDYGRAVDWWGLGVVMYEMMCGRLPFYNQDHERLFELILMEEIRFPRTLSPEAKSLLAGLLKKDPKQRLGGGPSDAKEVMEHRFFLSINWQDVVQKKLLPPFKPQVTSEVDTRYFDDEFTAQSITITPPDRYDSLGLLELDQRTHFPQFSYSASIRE
Serine/threonine-protein kinase 26 (Homo sapiens), sequence (Q9P289 2-416 limits assumed): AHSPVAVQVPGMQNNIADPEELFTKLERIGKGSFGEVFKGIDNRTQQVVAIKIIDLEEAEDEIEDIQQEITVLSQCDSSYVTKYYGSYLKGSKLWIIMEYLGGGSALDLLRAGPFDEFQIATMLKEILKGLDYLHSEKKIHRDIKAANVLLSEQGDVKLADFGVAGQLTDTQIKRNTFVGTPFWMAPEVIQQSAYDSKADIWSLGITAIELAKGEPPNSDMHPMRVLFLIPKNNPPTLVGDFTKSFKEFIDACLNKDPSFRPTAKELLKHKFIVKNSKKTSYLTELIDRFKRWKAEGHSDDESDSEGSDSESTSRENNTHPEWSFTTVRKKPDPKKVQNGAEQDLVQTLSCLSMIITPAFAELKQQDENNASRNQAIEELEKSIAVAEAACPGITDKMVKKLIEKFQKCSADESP
MAP/microtubule affinity-regulating kinase 3 (Homo sapiens), sequence (P27448 whole entry, looked up): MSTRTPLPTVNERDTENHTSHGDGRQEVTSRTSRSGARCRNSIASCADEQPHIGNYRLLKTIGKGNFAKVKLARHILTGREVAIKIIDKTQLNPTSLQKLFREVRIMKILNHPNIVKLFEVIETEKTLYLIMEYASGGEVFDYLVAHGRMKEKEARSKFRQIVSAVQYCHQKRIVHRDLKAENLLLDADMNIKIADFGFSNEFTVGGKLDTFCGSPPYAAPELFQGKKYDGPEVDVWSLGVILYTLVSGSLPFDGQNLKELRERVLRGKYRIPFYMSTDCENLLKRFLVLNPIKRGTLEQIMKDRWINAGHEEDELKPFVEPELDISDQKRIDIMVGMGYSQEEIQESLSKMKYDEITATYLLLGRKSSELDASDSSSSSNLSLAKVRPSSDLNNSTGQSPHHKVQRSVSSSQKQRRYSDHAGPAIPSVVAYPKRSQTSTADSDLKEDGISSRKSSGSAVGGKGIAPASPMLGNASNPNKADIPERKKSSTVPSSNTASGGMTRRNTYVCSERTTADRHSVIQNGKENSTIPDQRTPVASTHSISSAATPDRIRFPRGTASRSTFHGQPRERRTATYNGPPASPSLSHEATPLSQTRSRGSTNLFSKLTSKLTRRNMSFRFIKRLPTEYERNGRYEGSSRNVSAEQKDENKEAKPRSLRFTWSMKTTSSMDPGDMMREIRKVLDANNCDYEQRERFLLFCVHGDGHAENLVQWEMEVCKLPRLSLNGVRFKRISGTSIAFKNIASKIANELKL
Maternal embryonic leucine zipper kinase (Homo sapiens), sequence (Q14680 whole entry, looked up): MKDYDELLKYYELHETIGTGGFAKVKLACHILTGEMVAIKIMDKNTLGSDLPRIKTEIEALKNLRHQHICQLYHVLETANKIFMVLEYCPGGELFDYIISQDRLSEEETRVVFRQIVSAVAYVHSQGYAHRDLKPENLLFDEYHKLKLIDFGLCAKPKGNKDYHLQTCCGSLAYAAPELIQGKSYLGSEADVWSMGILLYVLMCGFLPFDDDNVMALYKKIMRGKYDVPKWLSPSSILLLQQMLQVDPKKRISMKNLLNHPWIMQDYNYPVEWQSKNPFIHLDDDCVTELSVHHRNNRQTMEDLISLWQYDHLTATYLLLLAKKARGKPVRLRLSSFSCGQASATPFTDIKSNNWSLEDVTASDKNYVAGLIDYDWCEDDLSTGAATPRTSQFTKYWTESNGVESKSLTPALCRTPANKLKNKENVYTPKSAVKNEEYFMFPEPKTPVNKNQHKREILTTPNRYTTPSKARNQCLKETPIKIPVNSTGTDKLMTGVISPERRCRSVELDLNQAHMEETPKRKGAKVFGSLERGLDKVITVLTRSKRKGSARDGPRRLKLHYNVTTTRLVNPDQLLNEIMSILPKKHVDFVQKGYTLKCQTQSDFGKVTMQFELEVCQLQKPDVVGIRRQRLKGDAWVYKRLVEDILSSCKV
Mitogen-activated protein kinase 12 (Homo sapiens), sequence (P53778 whole entry): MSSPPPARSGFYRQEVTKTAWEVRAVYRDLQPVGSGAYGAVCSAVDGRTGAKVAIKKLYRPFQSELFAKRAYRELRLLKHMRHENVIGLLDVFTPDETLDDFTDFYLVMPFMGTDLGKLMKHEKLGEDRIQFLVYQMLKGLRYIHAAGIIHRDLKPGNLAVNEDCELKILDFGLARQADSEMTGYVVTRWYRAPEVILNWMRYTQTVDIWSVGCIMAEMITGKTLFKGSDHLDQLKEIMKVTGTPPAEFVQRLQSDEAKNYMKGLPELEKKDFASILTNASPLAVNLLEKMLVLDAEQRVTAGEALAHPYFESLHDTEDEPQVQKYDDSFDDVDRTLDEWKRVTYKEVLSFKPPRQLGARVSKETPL

| Activity [1] [%] | Activity [2] [%] | Activity [3] [%] | Activity [4] [%] | Activity [5] [%] | Activity [6] [%] | Activity [7] [%] | Activity [8] [%] | Activity [9] [%] | Activity [10] [%] | Activity [11] [%] | Activity [12] [%] | Structure (SMILES) |
| --- | --- | --- | --- | --- | --- | --- | --- | --- | --- | --- | --- | --- |
| 104 | 95 | 78 | 88 | 28 | – | – | – | – | – | – | – | CC(C)c1onc(-c2ccc(F)cc2)c1-c1ccncc1 |
| 100 | 104 | 108 | 73 | 90 | – | – | – | – | – | – | – | CC(C)c1noc(-c2ccc(F)cc2)c1-c1ccncc1 |
| – | – | – | – | – | 87 | 84 | 91 | 90 | 79 | 98 | 83 | COc1ccc(/C=C/C(=O)Nc2cc(-c3[nH]c(SC)nc3-c3ccc(F)cc3)ccn2)c(OC)c1 |
| – | – | – | – | – | 89 | 97 | 92 | 86 | 83 | 100 | 101 | COc1ccc(/C=C/C(=O)Nc2cc(-c3[nH]c([S+](C)[O-])nc3-c3ccc(F)cc3)ccn2)c(OC)c1 (centres undefined) |

Source: ChEMBL document CHEMBL1155278, “3,4-Diaryl-isoxazoles and -imidazoles as potent dual inhibitors of p38alpha mitogen activated protein kinase and casein kinase 1delta” (J Med Chem, 2009)
